Source: paper PMC3115441 (Chemical biology & drug design, 2011)
“Also recorded” adds a separate entry of the source. Read-outs that look alike come from different tables or passages of the source.

Assays:
Dopamine 1 (D1) = Dopamine 1 (D1) (Homo sapiens, UniProt P21728); experiment: NIMH-PDSP radioligand binding, D1
mice = experiment: Acute toxicity, minimal motor impairment; type: in vivo; conditions: for TOX (30) N/F, animals toxic over tested / TOX (65) N/F, animals toxic over tested / TOX (100) N/F, animals toxic over tested / TOX (300) N/F, animals toxic over tested: rotorod; for TOX (30) N/F, animals toxic over tested: 30 mg/kg
[1] = target: Norepinephrine Transporter (NET) (Homo sapiens, UniProt P23975); experiment: NIMH-PDSP radioligand binding, NET
rats = experiment: Acute toxicity, minimal motor impairment in rats; type: in vivo; conditions: 30 mg/kg
[2] = target: κ- opioid receptors (KOR) (Rattus norvegicus, UniProt P34975); experiment: NIMH-PDSP radioligand binding, KOR
[3] = system: Metrazol-induced clonic seizures; experiment: Subcutaneous Metrazol seizure threshold test; type: in vivo, mice; conditions: for scMET (30) N/F, animals active over tested: 30 mg/kg; for scMET (100) N/F, animals active over tested: 100 mg/kg
[4] = system: PCP site of the NMDA receptor complex; experiment: [3H]; type: binding, rat
How it was run: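 Washed rat forebrain homogenate (30 ug/mL protein) in 10 mM HEPES, pH 7.4, with 1 nM (+)-[3H]MK-801, 100 uM glutamate, 30 uM glycine and varied competitor concentrations. Nonspecific binding was set with 30 uM (+)-MK-801. Incubation ran 2 h at room temperature, then vacuum filtration onto GF/B filters, three buffer washes and scintillation counting.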

[5] = target: Dopamine Transporter (DAT) (Homo sapiens, UniProt Q01959); experiment: NIMH-PDSP radioligand binding, DAT
Serotonin 2A (5-HT2A) = Serotonin 2A (5-HT2A) (Homo sapiens, UniProt P28223); experiment: NIMH-PDSP radioligand binding, 5-HT2A
6HZ = 6HZ test; type: in vivo; conditions: 50 mg/kg
MES-induced seizures [6] = experiment: Anticonvulsant protection test in rats; type: in vivo; conditions: 30 mg/kg
How it was run: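 Rats were dosed orally at 30 mg/kg in 0.04 ml/10 g. Corneal electrodes primed with 0.5% tetracaine HCl electrolyte delivered 60 Hz alternating current, 150 mA, for 0.2 s. Protection meant abolition of the hindlimb tonic extensor component of the seizure.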

Sigma1 = Sigma1 (Rattus norvegicus, UniProt Q9R0C9); experiment: NIMH-PDSP radioligand binding, Sigma-1
[7] = target: Serotonin Transporter (SERT) (Homo sapiens, UniProt P31645); experiment: NIMH-PDSP radioligand binding, SERT
Sigma2 = target: T1, Sigma2 (Rattus norvegicus, UniProt Q5U3Y7); experiment: NIMH-PDSP radioligand binding, Sigma-2
T1 sequence (Q5U3Y7 1-176): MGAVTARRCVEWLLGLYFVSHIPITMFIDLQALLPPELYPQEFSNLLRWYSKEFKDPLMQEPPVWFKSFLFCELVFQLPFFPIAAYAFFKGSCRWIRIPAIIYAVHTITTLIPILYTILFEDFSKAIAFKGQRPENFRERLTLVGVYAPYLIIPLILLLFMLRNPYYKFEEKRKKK

[8] = target: μ- opioid receptors (MOR) (Homo sapiens, UniProt P35372); experiment: NIMH-PDSP radioligand binding, MOR
MES-induced seizures [9] = experiment: Maximal electroshock; type: in vivo, mice; conditions: for MES (30) N/F, animals active over tested: 30 mg/kg i.p.; for MES (100) N/F, animals active over tested: 100 mg/kg i.p.; for MES neuroprotective activity (in words): mouse, in vivo; for MES (300) N/F, animals active over tested: 300 mg/kg i.p.
How it was run: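 Mice received test compound i.p. at 30, 100 or 300 mg/kg in 0.01 ml/g and were tested at various intervals after dosing. Corneal electrodes primed with 0.5% tetracaine HCl electrolyte delivered 60 Hz alternating current, 50 mA, for 0.2 s. An animal counted as protected when the hindlimb tonic extensor component was abolished. Results are scored as animals protected over tested.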

Dopamine 2 (D2) = Dopamine 2 (D2) (Homo sapiens, UniProt P14416); experiment: NIMH-PDSP radioligand binding, D2
[10] = system: PCP site of the NMDA receptor complex; conditions: ref [39], [40]; cited from earlier work
MES-induced seizures [11] = conditions: literature statement, no reference given; cited from earlier work
[12] = read-out: D1 binding affinity, Human Cloned, hot ligand SCH23390
[13] = read-out: NET binding affinity, Human Cloned, hot ligand Nisoxetine
[14] = read-out: KOR binding affinity, Rat Cloned, hot ligand U69593
[15] = read-out: DAT binding affinity, Human Cloned, hot ligand WIN35428
[16] = read-out: 5HT2A binding affinity, Human Cloned, hot ligand Ketanserin
[17] = read-out: Sigma 1 binding affinity, Rat Brain, hot ligand Pentazocine(+)
[18] = read-out: SERT binding affinity, Human Cloned, hot ligand Citalopram
[19] = read-out: Sigma 2 binding affinity, Rat C12, hot ligand DTG
[20] = read-out: MOR binding affinity, Human Cloned, hot ligand DAMGO
[21] = read-out: D2 binding affinity, Human Cloned, hot ligand N-Methylspiperone

Sequence of Sigma1 (Q9R0C9 whole entry): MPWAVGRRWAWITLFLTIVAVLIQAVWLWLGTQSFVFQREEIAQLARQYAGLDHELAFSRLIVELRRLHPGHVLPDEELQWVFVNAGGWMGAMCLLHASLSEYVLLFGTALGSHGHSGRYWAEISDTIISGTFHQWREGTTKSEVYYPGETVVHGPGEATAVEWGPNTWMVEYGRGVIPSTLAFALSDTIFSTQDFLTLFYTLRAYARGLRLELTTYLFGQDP
Sequence of Norepinephrine Transporter (NET) (P23975 whole entry): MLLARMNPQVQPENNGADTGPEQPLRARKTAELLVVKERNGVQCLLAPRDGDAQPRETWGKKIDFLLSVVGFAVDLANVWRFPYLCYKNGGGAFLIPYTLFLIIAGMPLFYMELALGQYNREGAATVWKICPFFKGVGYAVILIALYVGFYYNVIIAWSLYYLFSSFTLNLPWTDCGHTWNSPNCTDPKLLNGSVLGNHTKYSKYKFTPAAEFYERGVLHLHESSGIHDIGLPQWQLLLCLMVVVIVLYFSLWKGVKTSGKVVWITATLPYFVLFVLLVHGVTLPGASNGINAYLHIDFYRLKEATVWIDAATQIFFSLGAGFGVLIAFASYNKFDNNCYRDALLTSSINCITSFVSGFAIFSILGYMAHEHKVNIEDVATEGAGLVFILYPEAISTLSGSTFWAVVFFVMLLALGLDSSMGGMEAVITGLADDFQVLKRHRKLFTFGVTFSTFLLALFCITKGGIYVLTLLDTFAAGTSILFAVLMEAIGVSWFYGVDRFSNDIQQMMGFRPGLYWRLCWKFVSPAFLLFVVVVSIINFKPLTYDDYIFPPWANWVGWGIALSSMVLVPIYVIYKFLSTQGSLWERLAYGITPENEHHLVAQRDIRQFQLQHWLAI
Sequence of Dopamine Transporter (DAT) (Q01959 whole entry): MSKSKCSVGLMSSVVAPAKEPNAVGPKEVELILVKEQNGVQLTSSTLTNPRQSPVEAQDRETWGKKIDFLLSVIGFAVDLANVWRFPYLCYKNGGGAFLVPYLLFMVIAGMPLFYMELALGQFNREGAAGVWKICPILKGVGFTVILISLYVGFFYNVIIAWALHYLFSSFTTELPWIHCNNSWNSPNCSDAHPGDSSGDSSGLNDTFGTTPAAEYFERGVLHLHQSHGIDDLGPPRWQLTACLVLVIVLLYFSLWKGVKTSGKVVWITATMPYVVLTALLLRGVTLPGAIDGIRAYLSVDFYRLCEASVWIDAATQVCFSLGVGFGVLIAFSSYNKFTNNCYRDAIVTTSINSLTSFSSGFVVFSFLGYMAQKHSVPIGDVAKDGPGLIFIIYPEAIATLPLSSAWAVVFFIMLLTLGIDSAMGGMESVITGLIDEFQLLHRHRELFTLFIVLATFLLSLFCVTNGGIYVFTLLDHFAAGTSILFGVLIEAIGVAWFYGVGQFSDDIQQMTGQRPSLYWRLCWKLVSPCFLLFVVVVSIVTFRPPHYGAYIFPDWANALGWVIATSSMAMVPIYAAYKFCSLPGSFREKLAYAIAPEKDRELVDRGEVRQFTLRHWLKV
Sequence of κ- opioid receptors (KOR) (P34975 whole entry): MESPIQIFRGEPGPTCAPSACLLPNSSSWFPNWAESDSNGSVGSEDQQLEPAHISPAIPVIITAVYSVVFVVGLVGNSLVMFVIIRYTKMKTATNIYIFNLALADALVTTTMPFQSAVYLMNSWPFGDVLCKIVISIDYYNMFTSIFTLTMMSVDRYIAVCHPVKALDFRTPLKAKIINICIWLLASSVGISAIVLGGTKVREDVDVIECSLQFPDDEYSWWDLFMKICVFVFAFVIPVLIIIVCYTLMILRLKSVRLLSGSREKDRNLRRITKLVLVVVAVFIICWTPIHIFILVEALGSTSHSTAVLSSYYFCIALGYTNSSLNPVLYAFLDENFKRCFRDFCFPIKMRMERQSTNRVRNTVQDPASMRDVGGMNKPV
Sequence of Dopamine 1 (D1) (P21728 whole entry): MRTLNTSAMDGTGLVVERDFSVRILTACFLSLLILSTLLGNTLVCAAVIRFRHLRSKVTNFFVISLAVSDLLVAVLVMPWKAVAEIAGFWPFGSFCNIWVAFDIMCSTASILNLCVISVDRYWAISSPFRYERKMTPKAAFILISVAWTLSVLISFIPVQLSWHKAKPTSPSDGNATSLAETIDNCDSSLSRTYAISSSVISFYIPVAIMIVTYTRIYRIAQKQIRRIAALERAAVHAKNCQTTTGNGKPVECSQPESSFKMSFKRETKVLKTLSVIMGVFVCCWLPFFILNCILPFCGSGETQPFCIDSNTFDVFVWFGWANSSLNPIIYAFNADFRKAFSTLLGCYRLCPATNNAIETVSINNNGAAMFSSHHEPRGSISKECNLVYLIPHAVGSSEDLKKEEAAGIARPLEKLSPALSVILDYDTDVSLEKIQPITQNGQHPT
Sequence of Serotonin 2A (5-HT2A) (P28223 whole entry): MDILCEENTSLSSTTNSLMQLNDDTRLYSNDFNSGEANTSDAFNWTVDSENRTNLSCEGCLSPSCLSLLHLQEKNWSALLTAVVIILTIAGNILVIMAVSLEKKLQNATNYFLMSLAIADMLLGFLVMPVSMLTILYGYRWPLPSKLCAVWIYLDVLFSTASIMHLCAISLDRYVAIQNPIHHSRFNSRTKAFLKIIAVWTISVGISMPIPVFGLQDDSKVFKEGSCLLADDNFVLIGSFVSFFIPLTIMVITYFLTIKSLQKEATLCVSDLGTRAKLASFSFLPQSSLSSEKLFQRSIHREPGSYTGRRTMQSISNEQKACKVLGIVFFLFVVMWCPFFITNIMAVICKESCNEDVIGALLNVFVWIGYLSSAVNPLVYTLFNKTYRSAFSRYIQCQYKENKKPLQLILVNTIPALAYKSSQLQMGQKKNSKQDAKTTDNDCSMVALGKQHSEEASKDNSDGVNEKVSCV
Sequence of μ- opioid receptors (MOR) (P35372 whole entry): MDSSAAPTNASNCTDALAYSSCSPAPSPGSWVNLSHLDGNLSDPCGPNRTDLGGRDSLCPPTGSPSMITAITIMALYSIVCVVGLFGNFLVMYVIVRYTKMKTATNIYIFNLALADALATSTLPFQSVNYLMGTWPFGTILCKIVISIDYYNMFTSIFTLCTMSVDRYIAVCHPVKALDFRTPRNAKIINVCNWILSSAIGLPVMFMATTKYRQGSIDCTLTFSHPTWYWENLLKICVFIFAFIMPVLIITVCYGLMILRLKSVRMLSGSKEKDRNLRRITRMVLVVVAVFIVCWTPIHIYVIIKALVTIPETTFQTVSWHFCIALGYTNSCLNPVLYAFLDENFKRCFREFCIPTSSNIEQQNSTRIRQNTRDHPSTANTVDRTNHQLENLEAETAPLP
Sequence of Dopamine 2 (D2) (P14416 whole entry): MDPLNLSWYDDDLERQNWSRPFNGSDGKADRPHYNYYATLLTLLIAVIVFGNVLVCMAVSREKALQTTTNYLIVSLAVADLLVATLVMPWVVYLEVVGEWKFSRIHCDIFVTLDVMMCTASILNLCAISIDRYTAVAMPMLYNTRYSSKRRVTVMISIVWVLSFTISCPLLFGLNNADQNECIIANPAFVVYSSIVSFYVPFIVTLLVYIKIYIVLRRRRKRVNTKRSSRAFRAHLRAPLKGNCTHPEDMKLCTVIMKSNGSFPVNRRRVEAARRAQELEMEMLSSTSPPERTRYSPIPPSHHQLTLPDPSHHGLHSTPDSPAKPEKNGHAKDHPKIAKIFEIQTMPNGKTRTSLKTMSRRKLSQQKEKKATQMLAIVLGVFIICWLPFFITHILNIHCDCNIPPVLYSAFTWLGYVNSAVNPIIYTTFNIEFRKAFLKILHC
Sequence of Serotonin Transporter (SERT) (P31645 whole entry): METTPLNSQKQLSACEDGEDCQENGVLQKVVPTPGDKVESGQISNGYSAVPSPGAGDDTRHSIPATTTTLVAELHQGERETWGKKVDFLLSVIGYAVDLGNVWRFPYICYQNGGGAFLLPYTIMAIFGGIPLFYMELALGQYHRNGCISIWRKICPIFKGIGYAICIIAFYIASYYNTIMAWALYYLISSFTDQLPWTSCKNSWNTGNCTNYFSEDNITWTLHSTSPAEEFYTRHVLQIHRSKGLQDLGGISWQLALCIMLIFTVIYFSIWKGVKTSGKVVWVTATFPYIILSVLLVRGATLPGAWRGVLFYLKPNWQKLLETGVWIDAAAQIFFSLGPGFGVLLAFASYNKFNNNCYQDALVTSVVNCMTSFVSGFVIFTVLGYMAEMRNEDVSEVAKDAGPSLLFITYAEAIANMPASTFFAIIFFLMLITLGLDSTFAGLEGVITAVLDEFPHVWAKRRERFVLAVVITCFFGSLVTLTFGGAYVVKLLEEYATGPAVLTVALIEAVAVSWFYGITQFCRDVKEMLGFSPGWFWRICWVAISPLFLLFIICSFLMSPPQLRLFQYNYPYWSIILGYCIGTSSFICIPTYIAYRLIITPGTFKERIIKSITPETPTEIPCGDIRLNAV

| Compound | Ki (Dopamine 1 (D1); [12]) | TOX comments (mice; 100 mg/kg, 0.5 h) | TOX comments (mice; 300 mg/kg, 0.5 h) | TOX (30) N/F, animals toxic over tested (mice; 0.5 h) | TOX (30) N/F, animals toxic over tested (mice; 4.0 h) | TOX (65) N/F, animals toxic over tested (mice; 65 mg/kg, 0.5 h) | TOX (100) N/F, animals toxic over tested (mice; 100 mg/kg, 0.5 h) | TOX (100) N/F, animals toxic over tested (mice; 100 mg/kg, 4.0 h) | TOX (300) N/F, animals toxic over tested (mice; 300 mg/kg, 0.5 h) | Ki [1, 13] | toxicity in rats (in words) (rats) | Ki [2, 14] | scMET (30) N/F, animals active over tested ([3]; 0.5 h) | scMET (30) N/F, animals active over tested ([3]; 4.0 h) | scMET (100) N/F, animals active over tested ([3]; 0.5 h) | scMET (100) N/F, animals active over tested ([3]; 4.0 h) | MES (30) N/F, animals active over tested (MES-induced seizures [9]; 0.5 h) | MES (30) N/F, animals active over tested (MES-induced seizures [9]; 4.0 h) | MES (100) N/F, animals active over tested (MES-induced seizures [9]; 0.5 h) | MES (100) N/F, animals active over tested (MES-induced seizures [9]; 4.0 h) | also measured |
| --- | --- | --- | --- | --- | --- | --- | --- | --- | --- | --- | --- | --- | --- | --- | --- | --- | --- | --- | --- | --- | --- |
| Fc1ccc(C2(NCCN3CCCCC3)CC3CCC2C3)cc1 (stereo not drawn) [Compound 5b] | > 10 µM | Clonic seizures | Death | 0/4 | 0/2 | 2/4 | 3/8 | 0/4 | 4/4 / | > 10 µM | did not display any protection or toxicity | 3.55 µM | 0/1 0/1 | 0/1 0/1 | 0/1 0/1 | 0/1 0/1 | 0/1 0/1 | 0/1 0/1 | 2/3 | 0/3 | TOX comments (mice; 50 mg/kg, 0.25 h): Clonic seizures; affinity for NMDA (in words) [4]: did not exhibit significant affinity; Ki [5, 15]: 1.23 µM; Ki (Serotonin 2A (5-HT2A); [16]): 8.82 µM; 6HZ (50), animals active over tested (6HZ; 0.5 h): 0/4; protection in rats (in words) (MES-induced seizures [6]): did not display any protection; Ki (Sigma1; [17]): > 10 µM; Ki [7, 18]: > 10 µM; Ki (Sigma2; [19]): > 10 µM; Ki [8, 20]: > 10 µM; MES neuroprotective activity (in words) (MES-induced seizures [9]): displayed MES neuroprotective activity; Ki (Dopamine 2 (D2); [21]): > 10 µM |
| Fc1ccc(C2(NCCN3CCOCC3)CC3CCC2C3)cc1 (stereo not drawn) [Compound 5d, 2-(4-Fluorophenyl)-N-(2-morpholinoethyl)bicyclo [2.2.1]heptan-2-amine] | – | Clonic seizures | Loss of righting reflex; also recorded: Death | 0/4 | 0/2 | 0/4 0/4 | 1/8 | 0/4 | 4/4 / | – | did not display any protection or toxicity | – | 0/1 0/1 | 0/1 0/1 | 0/1 0/1 | 0/1 0/1 | 0/1 0/1 | 0/1 0/1 | 2/3 | 0/3 | Ki (Dopamine 1 (D1)): > 10 µM; TOX comments (mice; 65 mg/kg, 0.25 h): Clonic seizures; TOX (65) N/F, animals toxic over tested (mice; 65 mg/kg, 4.0 h): 0/4 0/4; Ki [1]: > 10 µM; Ki [2]: > 10 µM; affinity for NMDA (in words) [4]: did not exhibit significant affinity; Ki [5]: 6.48 µM; Ki (Serotonin 2A (5-HT2A)): > 10 µM; 6HZ (50), animals active over tested (6HZ; 0.5 h): 1/4 1/4; 6HZ (50), animals active over tested (6HZ; 4.0 h): 1/4 1/4; protection in rats (in words) (MES-induced seizures [6]): did not display any protection; Ki (Sigma1): > 10 µM; Ki [7]: > 10 µM; Ki (Sigma2): > 10 µM; Ki [8]: > 10 µM; MES (300) N/F, animals active over tested (MES-induced seizures [9]; 0.5 h): 1/1; MES (300) N/F, animals active over tested (MES-induced seizures [9]; 4.0 h): 0/0; MES neuroprotective activity (in words) (MES-induced seizures [9]): displayed MES neuroprotective activity; Ki (Dopamine 2 (D2)): > 10 µM |
| Fc1ccc(C2(NCCN3CCCC3)CC3CCC2C3)cc1 (stereo not drawn) [Compound 5f] | > 10 µM | Clonic seizures | Death | 0/4 | 0/2 | – | 5/8 | 0/4 | 4/4 / | > 10 µM | – | 2.11 µM | 0/1 0/1 | 0/1 0/1 | 0/1 0/1 | 0/1 0/1 | 0/1 0/1 | 0/1 0/1 | 1/3 | 0/1 | % inhibition of 1 nM [3H] (+)-MK-801 ([4]; compound at 10 μM (10,000 nM)): greater than 90%; IC50 ([4]; rat forebrain homogenate, 1 nM (+)-[3H]MK-801): 8.66 ± 2.56 µM; Ki ([4]; read-out: NMDA affinity Ki, calculated by Cheng and Prusoff equation): 5.82 µM; Ki [5, 15]: 0.226 µM; Ki (Serotonin 2A (5-HT2A); [16]): > 10 µM; Ki (Sigma1; [17]): > 10 µM; Ki [7, 18]: 4.61 µM; Ki (Sigma2; [19]): > 10 µM; Ki [8, 20]: > 10 µM; Ki (Dopamine 2 (D2); [21]): > 10 µM |
| CN1CC[C@@]23CCCC[C@@H]2[C@@H]1Cc1ccc(O)cc13 [DX, dextrophan] | – | – | – | – | – | – | – | – | – | – | – | – | – | – | – | – | – | – | – | – | activity / affinity at NMDA (in words) [10]: μM affinity |
| COc1ccc2c(c1)[C@]13CCCC[C@@H]1[C@H](C2)N(C)CC3 [DXM, dextromethorphan] | – | – | – | – | – | – | – | – | – | – | – | – | – | – | – | – | – | – | – | – | neuroprotective activity in the MES test (in words) (MES-induced seizures [11]): neuroprotective activity in the MES test; activity / affinity at NMDA (in words) [10]: low activity at NMDA |
